Activity calls are given as the source filed them. The rule behind the calls is not given here.
Columns and labels:
[1] = Inhibition of H+/K+ ATPase in hog gastric mucosa; assay type: tissue-based, Sus scrofa
In short: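 Hog gastric mucosa H+/K+-ATPase (0.5-1 µg/100 µL, with nigericin 1:1) in 4 mM Pipes/8 mM Tris pH 7.4, 0.25 M sucrose, 1 mM MgCl2, stimulated by 1 mM KCl. Compound 1e-4 to 1e-9 M final from DMSO stocks. Started with 1 mM Na-ATP, 30 min room temperature. Phosphate read by malachite green at 680 nm after 15 min.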

Gastric gland = test: Inhibition of acid secretion in rabbit intact gastric glands assessed as […] accumulation; assay type: functional, tissue-based; conditions: Oryctolagus cuniculus
In short: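 Isolated gastric glands in Krebs-Henseleit with 2 mg/mL rabbit serum albumin and 2 mg/mL glucose. Incubated 30 min at 37 °C, shaking, with 0.125 µM 14C-aminopyrine at pH 7.4, stimulated by 1 mM dibutyryl cAMP, inhibitor 3 nM-100 µM. Stopped by centrifugation. Accumulation taken from pellet/supernatant radioactivity ratio. IC50 from fitted inhibition equation.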

Rattus norvegicus [2] = test: Inhibition of pentagastrin-stimulated acid secretion in intraduodenally dosed perfused Ghosh Schild rat stomach; assay type: functional; conditions: intraduodenal
In short: (§1)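 Anaesthetised rat with perfused stomach: 37 °C saline at 0.5 mL/min. Effluent titrated to pH 7 with 0.01 N NaOH in 15-min fractions. Secretion driven by continuous iv pentagastrin, 1 µg/kg (1.65 mL/h). Compound given intraduodenally in 2.5 mL/kg volume 60 min after infusion start. Body temperature held at 37.8-38 °C.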

[3] = Dissociation constant, pKa of the compound; assay type: physicochemical
In short: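 Potentiometric cosolvent titration in 0.15 mol/L KCl, pH 2.0-11.0, 25 °C, methanol as cosolvent in varying portions; titrants 0.5 mol/L KOH and HCl.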

[4] = Distribution coefficient, log D of the compound; assay type: physicochemical; conditions: octanol/water
In short: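 Distribution between 1-octanol and aqueous KCl measured by potentiometric titration over pH 2.0-11.0 at 25 °C.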

Rattus norvegicus [5] = test: Inhibition of pentagastrin-stimulated acid secretion in perfused Ghosh Schild rat stomach at 1 umol/kg, intraduodenal; assay type: functional; set-up: scale not given: the % may be the effect or the level left; in short: as §1
Rattus norvegicus [6] = test: Inhibition of pentagastrin-stimulated acid secretion in perfused Ghosh Schild rat stomach at 3 umol/kg, intraduodenal; assay type: functional; set-up: scale not given: the % may be the effect or the level left; in short: as §1

SMILES	pIC50 [1]	IC50 (Gastric gland) [nM]	ED50 (Rattus norvegicus [2]) [µmol/kg]	pKa [3]	logD [4]	Activity (Rattus norvegicus [5]) [%]	Activity (Gastric gland)	Activity (Rattus norvegicus [6]) [%]
Cc1nc2c3c(c(C(=O)N(C)C)cn2c1Br)CCC(c1ccccc1)O3 (racemic)	4.9	12600	1	4.68	3.2			
CC#CC(=O)c1c(C)nc2c3c(c(C(=O)N(C)C)cn12)CCC(c1ccccc1)O3 (racemic)	6.2			3.2	3.2	43	inactive	
Cc1nc2c3c(c(C(=O)N(C)C)cn2c1CO)CC[C@H](c1ccccc1)O3	4.2		> 6				inactive	
Cc1nc2c3c(c(C(=O)N4CCCC4)cn2c1C)CCC(c1ccccc1)O3 (racemic)	5.8	316		6.73	2.83	47		
Cc1nc2c3c(c(C4=NCCO4)cn2c1C)CCC(c1ccccc1)O3 (racemic)	6	794	2					
Cc1nc2c3c(c(C(=O)N(C)C)cn2c1CN(C)C)CCC(c1ccccc1)O3 (racemic)	5			4.09	1.8	20		
Cc1nc2c3c(c(C(=O)N4CCCC4)cn2c1C)CC[C@@H](c1ccccc1)O3	6.4	200	1					
CCc1c(C)nc2c3c(c(C(=O)N(C)C)cn12)CC[C@H](c1ccccc1)O3	4.4	10000						20
Cc1nc2c3c(ccn2c1C)CCC(c1ccccc1)O3 (racemic)	6.9	316		7.73	3.5	26		
CC(=O)c1c(C)nc2c3c(c(C(=O)N(C)C)cn12)CC[C@@H](c1ccccc1)O3	< 4		0.1				inactive	
Cc1nc2c3c(c(C(=O)NC4CC4)cn2c1C)CCC(c1ccccc1)O3 (racemic)	6	1000		6.69	3.22	82		
Cc1nc2c3c(c(C(=O)Nc4ccccc4)cn2c1C)CCC(c1ccccc1)O3 (racemic)	5.5	251	0.3	6.59	5			
Cc1nc2c3c(c(C(=O)N(C)C)cn2c1C)CC[C@@H](c1ccccc1)O3	6.8	200	0.22					
Cc1nc2c3c(c(C(=O)N4CCC4)cn2c1C)CCC(c1ccccc1)O3 (racemic)	6.2	398		6.64	2.6	75		
Cc1nc2c3c(c(C(=O)N(C)C)cn2c1C)CC[C@H](c1ccccc1F)O3	5.3	398						42
Cc1nc2c3c(c(C(N)=O)cn2c1C)CCC(c1ccccc1)O3 (racemic)	5.9	2510	0.8	6.52	2.53			
Cc1nc2c3c(c(C(=O)N4CCC4)cn2c1C)CC[C@H](c1ccccc1)O3	5.1	1580						37
Cc1ccccc1C1CCc2c(C(=O)N(C)C)cn3c(C)c(C)nc3c2O1 (racemic)	6.2	200	0.4	6.74	2.76			
Cc1nc2c3c(c(C(=O)N(C)C)cn2c1C)CC[C@@H](c1ccccc1F)O3	6.3	79.4	0.2					
Cc1nc2c3c(c(C(N)=O)cn2c1C)CC[C@H](c1ccccc1)O3		25100						30
Cc1nc2c3c(c(C(=O)N(C)C)cn2c1Br)CC[C@@H](c1ccccc1)O3	5	6310	1.5					
CCOC(=O)c1cn2c(C)c(C)nc2c2c1CCC(c1ccccc1)O2 (racemic)	6	2510		6.35	4.56	34		
Cc1nc2c3c(c(C(=O)N4CCNCC4)cn2c1C)CCC(c1ccccc1)O3 (racemic)	5.3			6.44	1.53	36	inactive	
Cc1nc2c3c(c(C(=O)N(C)C)cn2c1C)CC[C@H](c1ccc(F)cc1)O3	5.7	1000	1.5					

SMILES	pIC50 [1]	IC50 (Gastric gland) [nM]	ED50 (Rattus norvegicus [2]) [µmol/kg]	pKa [3]	logD [4]	Activity (Rattus norvegicus [5]) [%]	Activity (Gastric gland)	Activity (Rattus norvegicus [6]) [%]
Cc1nc2c3c(c(C(=O)N(C)C)cn2c1C)CCC(c1cccs1)O3 (racemic)	5.3	631		6.64	2.05	46		
CC(=O)c1c(C)nc2c3c(c(C(=O)N(C)C)cn12)CCC(c1ccccc1)O3 (racemic)	< 4			3.73	2.55	55	inactive	
CCc1c(C)nc2c3c(c(C(=O)N(C)C)cn12)CC[C@@H](c1ccccc1)O3	5.5	1260	1.2					
CON(C)C(=O)c1cn2c(C)c(C)nc2c2c1CCC(c1ccccc1)O2 (racemic)	5.8	398	0.4	6.49	2.6			
Cc1nc2c3c(c(C(=O)N(C)C)cn2c1C)CCC(c1ccccc1F)O3 (racemic)	5.9	631		6.78	2.8	73		
Cc1nc2c3c(c(C(=O)NC4CC4)cn2c1C)CC[C@@H](c1ccccc1)O3	5.7	100	0.25					
Cc1nc2c3c(c(C(=O)N(C)C)cn2c1CO)CCC(c1ccccc1)O3 (racemic)	5.6	31600		5.86	1.52	55		
Cc1nc2c3c(c(C(=O)N4CC4)cn2c1C)CCC(c1ccccc1)O3 (racemic)	5.3	398		6.63	2.9	35		
CCN(CC)C(=O)c1cn2c(C)c(C)nc2c2c1CCC(c1ccccc1)O2 (racemic)	5.2	794		6.75	3.2	23		
Cc1nc2c3c(c(C(=O)N(C)C)cn2c1CO)CC[C@@H](c1ccccc1)O3	5.8	7940	5					
Cc1nc2c3c(c(C(=O)N(C)C)cn2c1C)CC[C@@H](c1ccc(F)cc1)O3	6.5	158	0.25					
Cc1nc2c3c(c(C(=O)N(C)C)cn2c1C)CCC(c1ccccc1)O3 (racemic)	5.8	501	0.5	7.15	2.83			
CNC(=O)c1cn2c(C)c(C)nc2c2c1CCC(c1ccccc1)O2 (racemic)	5.6	1000	0.6	6.74	2.8			
Cc1ccccc1[C@@H]1CCc2c(C(=O)N(C)C)cn3c(C)c(C)nc3c2O1	6.3	251	0.4					
Cc1nc2c3c(c(C(=O)NC4CCC4)cn2c1C)CCC(c1ccccc1)O3 (racemic)	5.2	398		6.68	3.76	26		
CON(C)C(=O)c1cn2c(C)c(C)nc2c2c1CC[C@H](c1ccccc1)O2	4.5							20
Cc1nc2c3c(c(C(=O)N4CCC4)cn2c1C)CC[C@@H](c1ccccc1)O3	6.4	50.1	0.2					
CCOc1ccc(NC(=O)c2cn3c(C)c(C)nc3c3c2CCC(c2ccccc2)O3)cc1 (racemic)	> 6	200		6.57	4.3	33		
Cc1nc2c3c(c(C(=O)N(C)C)cn2c1C)CCC(c1ccc(F)cc1)O3 (racemic)	6.2	398	0.35	6.74	2.78			
CON(C)C(=O)c1cn2c(C)c(C)nc2c2c1CC[C@@H](c1ccccc1)O2	5.6		0.4					
CCc1c(C)nc2c3c(c(C(=O)N(C)C)cn12)CCC(c1ccccc1)O3 (racemic)	5	2000		6.7	3	30		
Cc1ccccc1[C@H]1CCc2c(C(=O)N(C)C)cn3c(C)c(C)nc3c2O1	6.1	251	1.3					
CC#CC(O)c1c(C)nc2c3c(c(C(=O)N(C)C)cn12)CCC(c1ccccc1)O3 (racemic)	< 4			5.58	2.5	22		
Cc1nc2c3c(c(C(N)=O)cn2c1C)CC[C@@H](c1ccccc1)O3		1580	1					

Source: ChEMBL document CHEMBL1138298, “Synthesis and evaluation of 7H-8,9-dihydropyrano[2,3-c]imidazo[1,2-a]pyridines as potassium-competitive acid blockers” (J Med Chem, 2007)
